Assay outcomes as filed in PubChem.
CaV13 ICDI inh = Disruptors of the CACNA1D IQ motif to Ca2+-dependent inactivation inhibitor domain association, primary screening, Förster resonance energy transfer in intact living …; AID 743397; inhibition, % at 12.3 µM; HEK cells, CFP/YFP FRET ICDI-IQ, plate reader, 10 min; percent FRET-ratio fall versus neutral wells; actives 0.098% (n = 340,000);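 active = mean replicate inhibition of at least 30% and at least 1% of replicates passing that level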;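 note: 0% = median of the neutral control wells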
XiGFP reactiv = X-chromosome reactivation activator | XiGFP mouse fibroblasts, % GFP-positive cells imaging, 3 d; cells co-treated with 5-aza-dC sensitizer; scaled so ellipticine positive control = 100% | activation, % at 7.58 µM | actives 0.055% (n = 360,000) | AID 743238;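 active = mean normalized replicate activation at least 10% and every replicate at or above 10%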;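 note: 0% = median of on-plate neutral control wells and 100% = ellipticine 6 µM median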
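System: XiGFP fibroblasts, SV40-immortalized. Medium: DMEM plus 5-aza-dC sensitizer. Doses: single point. Timing: 3 d treatment, 15 min room-temperature fixation. Control set: ellipticine 6 µM.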
DENV2 CPE rescue = DENV2-induced cell death inhibition. DENV2-infected cells, cytopathic effect rescue, plate reader. CPE inhibition, % at 9.99 µM. actives 1.7% (n = 350,000). AID 651640; in the data active = CPE inhibition above about 20%, passing the limit was not always enough; tested in BHK-21 cells;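 note: 0% = median of neutral control wells and 100% = median of positive control wells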
CASP6 VEID inh = blocks human caspase-6 cleavage activity; P55212; purified caspase-6, Z-VEID-R110 cleavage fluorescence; inhibition, % at 12.5 µM; actives 0.53% (n = 350,000); AID 686996;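 active = mean inhibition across replicates at least about 35%, with every replicate also reaching that limit, limit read from the data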;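 note: 0% = median of neutral control wells and 100% = no fluorescence left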
Target sequence (P55212 24-179 limits assumed): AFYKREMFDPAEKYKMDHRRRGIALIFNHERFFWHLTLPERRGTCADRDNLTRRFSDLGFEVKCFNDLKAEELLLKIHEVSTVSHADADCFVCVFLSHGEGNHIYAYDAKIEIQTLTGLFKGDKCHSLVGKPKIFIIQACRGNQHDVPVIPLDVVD
Target sequence (P55212 194-293 limits assumed): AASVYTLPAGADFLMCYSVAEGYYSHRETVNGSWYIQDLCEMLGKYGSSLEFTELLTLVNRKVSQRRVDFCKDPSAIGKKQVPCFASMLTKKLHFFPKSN
FN deposition inh = fibronectin deposition inhibition | AH1F fibroblasts, Alexa488-fibronectin deposition fluorescence, overnight | actives 0.086% (n = 350,000) | AID 743247 | inhibition, % at 12.6 µM;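 active = mean inhibition across replicates of 30% or more, regardless of how many single replicates reach that level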;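 note: positive control wells lacked labelled fibronectin entirely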
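test system = AH1F fibroblasts assembling fluorescent fibronectin matrix | quantity = 10000 AH1F cells per well | buffer or medium = DMEM plus 2% serum, read in PBS | doses = single dose, pinned | incubation = 1 h cell attachment, overnight exposure to compound and label | detection = fluorescence at 485 nm excitation, 525 nm emission | read-out basis = inhibition from reduced deposited-fibronectin fluorescence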
Active calls of the source: *; ? = inconclusive; · = no result given; ! = not active in a repeat. Most compounds without a hit are left out; they make up all but 2% or so of the library.

SMILES | CaV13 ICDI inh | XiGFP reactiv | DENV2 CPE rescue | CASP6 VEID inh | FN deposition inh
O=C(N[C@@H]1C=C[C@H](CC(=O)N2CCN(c3ccccc3)CC2)O[C@H]1CO)c1ccccc1 | · | 1 | 8 | 0 | -2
C[C@@H]1CN([C@H](C)CO)C(=O)c2cccc(NC(=O)c3cnccn3)c2O[C@H]1CN(C)S(=O)(=O)c1cccs1 | · | -1 | -6 | -1 | -15
Cc1ccc(OCCCCNC(C)c2ccccc2)c(C)c1 (stereo not drawn) | -2 | 0 | 29* | -1 | 13
COc1ccc(S(=O)(=O)N(C)C[C@H]2Oc3c(NC(=O)c4cc(C)nn4C)cccc3C(=O)N([C@H](C)CO)C[C@@H]2C)cc1 | · | -1 | 7 | 3 | -4
CCOC(=O)C1=C(C)NC(=O)NC1c1ccc(N(C)C)cc1 (stereo not drawn) | -7 | 0 | 70* | -2 | 4
COc1ccc(S(=O)(=O)Nc2cc3c4c(c2)CCN4C(=O)CC3)cc1 | -3 | 0 | 60* | 3 | 3
COC(=O)c1ccc(NC(=O)c2nc(S(=O)(=O)Cc3cccc(C)c3)ncc2Cl)cc1 | -3 | ? | 1 | -1 | 53*
CCC(=O)N1C[C@H](C)[C@@H](OC)CN(C)C(=O)c2cc(NC(=O)NC3CCCC3)ccc2OC[C@H]1C | · | 0 | 43* | 2 | 0
CCC(=O)N(C)C[C@@H]1Oc2ncc(-c3ccc(C#N)cc3)cc2C(=O)N([C@H](C)CO)C[C@H]1C | · | -1 | 12 | 4 | -5
COc1ccc2c3c(n(C)c2c1)[C@H](CO)N(Cc1nccs1)CC31CCN(C(C)=O)CC1 | · | 0 | 27* | · | ·
NC(=O)C1CCN(CC(O)COc2ccc(-c3ccccc3)cc2)CC1 (stereo not drawn) | -4 | 0 | 50* | -3 | 10
C[C@@H]1CCCCO[C@@H](CN(C)S(=O)(=O)c2ccc(F)cc2)[C@@H](C)CN([C@@H](C)CO)C(=O)c2cc(NC(=O)c3ccccc3)ccc2O1 | · | 0 | 93* | 2 | -4
CCCNC(=O)N1C[C@@H]2N[C@H](C1)C2c1ccc(-c2ccccc2C)cc1 (stereo partly drawn) | · | 0 | 27* | · | 7
Cn1c(=O)c2[nH]c(-c3ccc(S(=O)(=O)O)cc3)nc2n(C)c1=O | -7 | 23* | 0 | -3 | -5
CC(=O)N1[C@@H](CO)[C@@H](c2ccc(C3=CCCC3)cc2)C12CN(C(=O)NC(C)C)C2 | · | 0 | 41* | -1 | 2
c1ccc(N(c2ccccc2)c2nc(-n3ccnc3)nc(-n3ccnc3)n2)cc1 | 0 | · | · | · | ·
C[C@H](CO)N1C[C@H](C)[C@H](CN(C)C(=O)CC2CC2)Oc2cc(-c3cncnc3)ccc2S1(=O)=O | · | -1 | -8 | -1 | -18
O=C(CC1CC1)N1CC2(C1)[C@H](c1ccccc1)[C@@H](CO)N2Cc1ccc(F)cc1 | · | 0 | 3 | 0 | ·
C[C@H](CO)N1C[C@H](C)[C@@H](CN(C)S(=O)(=O)c2ccccc2)OCCCC[C@H](C)Oc2ccc(NC(=O)CCCN(C)C)cc2C1=O | · | 0 | -1 | -2 | -3
Cc1ccc(Cn2cc(CN3CC(N4CCSCC4)CS3(=O)=O)nn2)cc1 (stereo not drawn) | -2 | 0 | 31* | -3 | 5
C[C@H](CO)N1C[C@H](C)[C@H](CN(C)Cc2ccc(C(F)(F)F)cc2)OCCCC[C@H](C)Oc2ccc(NC(=O)Cc3ccccc3)cc2C1=O | · | 0 | 8 | 6 | ·
Cc1noc(C)c1NC(=O)N(C)C[C@@H]1Oc2c(NC(=O)Nc3ccc(C(F)(F)F)cc3)cccc2C(=O)N([C@H](C)CO)C[C@@H]1C | · | 0 | 10 | 0 | ·
CC(=O)N(C)C[C@@H]1Oc2ccc(NC(=O)NC(C)C)cc2CC(=O)N(C)C[C@H]1C | · | 0 | · | · | -7
CCOc1ncccc1C(=O)OCc1ccc(C(=O)OC)cc1 | -4 | 0 | 5 | 1 | -1
O=C(C[C@H]1CC[C@H]2[C@@H](COC[C@H](O)CN2C(=O)C2CCCC2)O1)NCc1ccncc1 | · | 0 | 15 | 1 | -3
SMILES | CaV13 ICDI inh | XiGFP reactiv | DENV2 CPE rescue | CASP6 VEID inh | FN deposition inh
CC(C)C[C@@H]1NC(=O)[C@@H]2C[C@H](C(=O)O)[C@H](c3cccc(OCCO)c3)N2C1=O | · | · | 3 | 1 | ·
COCC(=O)N(C)C[C@@H]1Oc2cc(-c3ccc(C)cc3)ccc2S(=O)(=O)N([C@@H](C)CO)C[C@H]1C | · | -1 | -1 | 4 | -13
COC(=O)c1cccc(NC(=O)c2ccc3c(c2)C(=O)N(C(C)(C)C)C3=O)c1 | 9 | 0 | ? | -1 | -3
Nc1cccc2c(O)cccc12 | -5 | 0 | 32* | 7 | 8
CCCNC(=O)N1CCC2(CC1)CN(S(C)(=O)=O)[C@H](CO)c1c2c2ccc(OC)cc2n1C | · | 0 | 0 | 2 | ·
CCCNC(=O)Nc1ccc2c(c1)OC[C@H](C)N(Cc1ccc(-c3ccccn3)cc1)C[C@@H](C)[C@H](OC)CN(C)C2=O | · | 0 | 25* | 29 | -6
Cc1ccc(OCC(=O)NNc2c3ccccc3nc3ccccc23)cc1 | 48* | 0 | 0 | -2 | -4
C[C@H](CO)N1C[C@H](C)[C@@H](CN(C)C(=O)C2CCC2)Oc2ncc(C#CCc3ccccc3)cc2C1=O | · | -1 | 60* | 2 | ·
COc1ccc2c3c([nH]c2c1)[C@H](CO)N(Cc1cccnc1)CC31CN(C(=O)c2cccnc2)C1 | · | 0 | · | · | ·
Cc1cccc(-n2c(C)nc3cc(C(=O)NCCN4CCOCC4)ccc32)c1 | -5 | 0 | 1 | 89* | 0
O=C(C[C@@H]1C[C@H]2c3cc(NC(=O)Nc4ccccc4F)ccc3O[C@H]2[C@H](CO)O1)NCC1CC1 | · | 0 | 27* | 1 | -6
CN(C)CC(=O)N1[C@H](CO)[C@@H](c2ccccc2)C12CN(C(=O)C1CCCC1)C2 | · | 0 | 51* | 0 | ·
CC(=O)N1CC2(C1)[C@H](c1ccc(-c3ccc(C#N)cc3)cc1)[C@H](CO)N2C(C)=O | · | 0 | -6 | -1 | ·
Clc1cccc(Cc2c(-c3cccc(Br)c3)nc3ccc(Cl)cn23)c1 | -4 | 0 | -2 | -1 | 0
CCOC(=O)C1=C(C)NC(C)=C(C(=O)OCC)C1c1ccncc1 | -5 | 0 | 13 | 3 | ·
O=C(c1ccncc1)N1CCCCN2[C@H](CO)[C@@H](c3ccc(C#Cc4ccccn4)cc3)[C@@H]2C1 | · | 0 | 7 | 2 | ·
